Measured values reported in ChEMBL document CHEMBL4765235, “Discovery of N-[Bis(4-methoxyphenyl)methyl]-4-hydroxy-2-(pyridazin-3-yl)pyrimidine-5-carboxamide (MK-8617), an Orally Active Pan-Inhibitor of Hypoxia-Inducible Factor Prolyl Hydroxylase 1-3 (HIF PHD1-3) for the Treatment of Anemia” (J Med Chem, 2016).

Columns and labels:
[1] = In vivo inhibition of HIF-PHD2 in C57BL/6 mouse assessed as serum erythropoietin level at 100 mg/kg, iv measured after 4 hrs; assay type: functional
How it was run: (§1)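 Mouse pharmacodynamic EPO assay (MoPED). Compound dosed iv; serum EPO measured 4 hr after dosing and reported in pg/mL. Minimum effective dose is the lowest dose giving EPO elevation.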

[2] = In vivo inhibition of HIF-PHD2 in C57BL/6 mouse assessed as serum erythropoietin level at 15 mg/kg, iv measured after 4 hrs; assay type: functional; how it was run: as §1
Egl nine homolog 1 [3] = biological target: T1, Egl nine homolog 1 (Homo sapiens, UniProt Q9GZT9); test: Inhibition of FLAG-tagged full-length HIF-PHD2 (unknown origin) expressed in baculovirus infected Sf9 cells using 2-oxoglutarate and HIF1alpha biotinyl-DLDLEMLAPYIPMDDDFQL as peptide substrates preincubated for 30 mins followed by substrate addition and measured after 2 hrs by LANCE assay
[4] = In vivo inhibition of HIF-PHD2 in iv dosed C57BL/6 mouse assessed as minimum effective dose causing increase in serum erythropoietin levels measured after 4 hrs; assay type: functional; details: C57BL/6, iv, read-out: MED; how it was run: as §1
[5] = In vivo inhibition of HIF-PHD2 in C57BL/6 mouse assessed as serum erythropoietin level at 5 mg/kg, iv measured after 4 hrs; assay type: functional; how it was run: as §1
[6] = In vivo inhibition of HIF-PHD2 in C57BL/6 mouse assessed as serum erythropoietin level at 1.5 mg/kg, iv measured after 4 hrs; assay type: functional; how it was run: as §1
[7] = biological target: Voltage-gated inwardly rectifying potassium channel KCNH2 (Homo sapiens, UniProt Q12809); test: Inhibition of human ERG
[8] = Half life in dog at 1 mg/kg, po or 0.5 mg/kg, iv; assay type: ADME, organism-based, Canis lupus familiaris; details: in vivo
How it was run: (§2)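 Single-dose PK at 1 mg/kg po and 0.5 mg/kg iv. Mouse clearance is from blood; dog and rhesus clearance is from plasma. Mouse vehicle, both routes: DMSO:PEG400:water (5:40:55, v/v/v). Dog and monkey iv vehicle: PEG200:12%HPCD:water (30:12:58 v/v/v). Dog and monkey po vehicle: Imwitor:Tween (1:1 w/w).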

[9] = In vivo inhibition of HIF-PHD2 in C57BL/6 mouse assessed as serum erythropoietin level at 50 mg/kg, iv measured after 4 hrs; assay type: functional; how it was run: as §1
[10] = Oral bioavailability in mouse at 2 mg/kg; assay type: ADME, organism-based; details: in vivo
[11] = Cmax in mouse at 2 mg/kg, po or 1 mg/kg, iv; assay type: ADME, organism-based; set-up: dose 2 mg/kg; details: in vivo
[12] = Clearance in mouse at 2 mg/kg, po or 1 mg/kg, iv; assay type: ADME, organism-based; details: in vivo
[13] = Volume of distribution at steady state in mouse at 2 mg/kg, po or 1 mg/kg, iv; assay type: ADME, organism-based; details: in vivo, read-out: Vdss
[14] = Half life in mouse at 2 mg/kg, po or 1 mg/kg, iv; assay type: ADME, organism-based; details: in vivo
[15] = Protein binding in mouse plasma assessed as unbound fraction at 2 mg/kg, po or 1 mg/kg, iv; assay type: ADME, organism-based; details: read-out: PPB
[16] = Oral bioavailability in rat at 2 mg/kg; assay type: ADME, organism-based; details: in vivo
[17] = Cmax in rat at 2 mg/kg, po or 1 mg/kg, iv; assay type: ADME, organism-based; set-up: dose 2 mg/kg; details: in vivo
[18] = Clearance in rat at 2 mg/kg, po or 1 mg/kg, iv; assay type: ADME, organism-based; details: in vivo
[19] = Volume of distribution at steady state in rat at 2 mg/kg, po or 1 mg/kg, iv; assay type: ADME, organism-based; details: in vivo, read-out: Vdss
[20] = Half life in rat at 2 mg/kg, po or 1 mg/kg, iv; assay type: ADME, organism-based; details: in vivo
[21] = Protein binding in rat plasma assessed as unbound fraction at 2 mg/kg, po or 1 mg/kg, iv; assay type: ADME, organism-based; details: read-out: PPB
[22] = Oral bioavailability in dog at 1 mg/kg; assay type: ADME, organism-based, Canis lupus familiaris; details: in vivo
How it was run: (§3)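 Dog and rhesus monkey dosed 1 mg/kg po and 0.5 mg/kg iv. The iv vehicle was PEG200:12%HPCD:water (30:12:58 v/v/v); the po vehicle was Imwitor:Tween (1:1 w/w). Clearance was measured in plasma. Protein binding was measured in 100% serum.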

[23] = Cmax in dog at 1 mg/kg, po or 0.5 mg/kg, iv; assay type: ADME, organism-based, Canis lupus familiaris; set-up: dose 1 mg/kg; details: in vivo; how it was run: as §2
[24] = Clearance in dog at 1 mg/kg, po or 0.5 mg/kg, iv; assay type: ADME, organism-based, Canis lupus familiaris; details: in vivo; how it was run: as §2
[25] = Volume of distribution at steady state in dog at 1 mg/kg, po or 0.5 mg/kg, iv; assay type: ADME, organism-based, Canis lupus familiaris; details: in vivo, read-out: Vdss; how it was run: as §3
[26] = Protein binding in dog plasma assessed as unbound fraction at 1 mg/kg, po or 0.5 mg/kg, iv; assay type: ADME, organism-based, Canis lupus familiaris; details: read-out: PPB
[27] = Oral bioavailability in rhesus monkey at 1 mg/kg; assay type: ADME, organism-based, Macaca mulatta; details: in vivo; how it was run: as §3
[28] = Cmax in rhesus monkey at 1 mg/kg, po or 0.5 mg/kg, iv; assay type: ADME, organism-based, Macaca mulatta; set-up: dose 1 mg/kg; details: in vivo; how it was run: as §2
[29] = Clearance in rhesus monkey at 1 mg/kg, po or 0.5 mg/kg, iv; assay type: ADME, organism-based, Macaca mulatta; details: in vivo; how it was run: as §2
[30] = Volume of distribution at steady state in rhesus monkey at 1 mg/kg, po or 0.5 mg/kg, iv; assay type: ADME, organism-based, Macaca mulatta; details: in vivo, read-out: Vdss; how it was run: as §3
[31] = Half life in rhesus monkey at 1 mg/kg, po or 0.5 mg/kg, iv; assay type: ADME, organism-based, Macaca mulatta; details: in vivo; how it was run: as §2
[32] = Protein binding in rhesus monkey plasma assessed as unbound fraction at 1 mg/kg, po or 0.5 mg/kg, iv; assay type: ADME, organism-based, Macaca mulatta; details: read-out: PPB
[33] = Plasma clearance in rat at 2 mg/kg, po or 1 mg/kg, iv; assay type: ADME, organism-based
Egl nine homolog 1 [34] = biological target: T1, Egl nine homolog 1; test: Inhibition of HIF-PHD2 (unknown origin)

T1 sequence (Q9GZT9 whole entry): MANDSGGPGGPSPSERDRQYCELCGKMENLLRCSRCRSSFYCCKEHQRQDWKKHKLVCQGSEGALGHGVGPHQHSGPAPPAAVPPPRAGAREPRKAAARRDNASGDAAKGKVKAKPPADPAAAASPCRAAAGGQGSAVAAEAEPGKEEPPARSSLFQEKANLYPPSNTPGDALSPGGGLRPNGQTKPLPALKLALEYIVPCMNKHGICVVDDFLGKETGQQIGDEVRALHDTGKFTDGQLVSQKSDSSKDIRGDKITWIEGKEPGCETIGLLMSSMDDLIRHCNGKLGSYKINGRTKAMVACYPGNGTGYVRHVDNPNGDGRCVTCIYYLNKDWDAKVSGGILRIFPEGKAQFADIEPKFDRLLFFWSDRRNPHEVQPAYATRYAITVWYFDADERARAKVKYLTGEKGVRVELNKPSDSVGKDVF
Sequence of Voltage-gated inwardly rectifying potassium channel KCNH2 (Q12809 whole entry): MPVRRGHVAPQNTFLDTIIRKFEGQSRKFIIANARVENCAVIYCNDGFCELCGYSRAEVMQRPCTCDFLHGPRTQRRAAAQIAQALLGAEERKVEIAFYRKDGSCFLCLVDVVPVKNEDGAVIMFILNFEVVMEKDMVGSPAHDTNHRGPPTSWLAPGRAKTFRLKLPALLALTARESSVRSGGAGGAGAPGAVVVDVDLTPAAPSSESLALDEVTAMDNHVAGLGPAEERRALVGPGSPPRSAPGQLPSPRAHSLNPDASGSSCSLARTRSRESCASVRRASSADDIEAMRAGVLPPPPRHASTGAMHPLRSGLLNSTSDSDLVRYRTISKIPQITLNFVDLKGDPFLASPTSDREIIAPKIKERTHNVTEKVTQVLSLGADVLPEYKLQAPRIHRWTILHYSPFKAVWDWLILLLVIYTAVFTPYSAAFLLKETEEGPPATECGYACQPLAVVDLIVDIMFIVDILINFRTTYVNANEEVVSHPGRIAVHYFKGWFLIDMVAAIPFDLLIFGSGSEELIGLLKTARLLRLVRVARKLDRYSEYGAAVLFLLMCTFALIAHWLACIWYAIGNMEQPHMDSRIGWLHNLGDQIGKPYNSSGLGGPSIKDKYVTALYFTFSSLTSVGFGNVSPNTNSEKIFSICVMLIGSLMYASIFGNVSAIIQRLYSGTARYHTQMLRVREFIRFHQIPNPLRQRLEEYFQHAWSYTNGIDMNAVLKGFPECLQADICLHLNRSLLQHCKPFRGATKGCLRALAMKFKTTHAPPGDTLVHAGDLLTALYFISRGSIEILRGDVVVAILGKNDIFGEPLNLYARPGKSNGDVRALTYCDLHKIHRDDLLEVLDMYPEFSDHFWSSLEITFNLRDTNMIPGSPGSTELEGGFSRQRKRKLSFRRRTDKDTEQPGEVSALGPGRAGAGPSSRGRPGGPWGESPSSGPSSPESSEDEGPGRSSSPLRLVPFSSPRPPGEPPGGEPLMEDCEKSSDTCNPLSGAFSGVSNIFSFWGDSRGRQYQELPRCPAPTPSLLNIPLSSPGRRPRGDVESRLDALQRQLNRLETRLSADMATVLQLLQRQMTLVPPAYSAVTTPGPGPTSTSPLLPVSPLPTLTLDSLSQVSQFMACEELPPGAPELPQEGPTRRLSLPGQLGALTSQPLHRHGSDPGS

For `Cc1nc(-c2ncc(C(=O)NC(C)(C)c3ccccc3)c(O)n2)cs1`, the Activity [1] was 110 pg/mL.
With `C[C@@H](NC(=O)c1cnc(-n2cccn2)nc1O)c1ccc(F)cc1` the Activity [2] was 350 pg/mL.
For `CC(C)(NC(=O)c1cnc(-c2ccc(C(F)(F)F)cn2)nc1O)c1ccccc1`, the IC50 (Egl nine homolog 1 [3]) was > 2700 nM.
In the case of `COc1ccc(C(NC(=O)c2cnc(-n3cccn3)nc2O)c2ccc(OC)cc2)cc1`, the minimal effective dose [4] is reported as 1.5 mg/kg, the Activity [5] is reported as 740 pg/mL and the Activity [2] is reported as 31000 pg/mL. It also gave an Activity [6] of 190 pg/mL.
In the case of `O=C(NC(c1ccccc1)c1ccccc1)c1cnc(-c2cccnn2)nc1O`, the Activity [5] is reported as 380 pg/mL, the Activity [2] is reported as 1600 pg/mL and the IC50 [7] is reported as > 30000 nM.
For `C[C@H](NC(=O)c1cnc(-n2cccn2)nc1O)c1ccccc1`, the Activity [5] was 690 pg/mL and the Activity [2] was 10000 pg/mL.
Compound `O=C(NCc1ccc(-c2ccccc2)cc1)c1cnc(-n2cccn2)nc1O` has a half-life [8] of 143 h.
Work on `CC(C)(NC(=O)c1cnc(-n2cccn2)nc1O)c1ccccc1` yielded an Activity [5] of 460 pg/mL, an Activity [2] of 5000 pg/mL and an Activity [9] of 24000 pg/mL. The bioavailability [10] was 98%, the Cmax [11] was 30 µM and the clearance [12] was 1 mL/min/kg. For the same compound, the Vd [13] was 0.3 L/kg, the half-life [14] was 3.7 h and the fraction unbound [15] was 0.093. For the same compound, the bioavailability [16] was 99%, the Cmax [17] was 49 µM and the clearance [18] was 0.2 mL/min/kg. The Vd [19] was 0.06 L/kg, the half-life [20] was 4.2 h and the fraction unbound [21] was 0.012. For the same compound, the bioavailability [22] was 61%, the Cmax [23] was 11 µM and the clearance [24] was 0.004 mL/min/kg. The Vd [25] was 0.1 L/kg, the half-life [8] was > 100 h and the fraction unbound [26] was 0.027. For the same compound, the bioavailability [27] was 71%, the Cmax [28] was 22 µM and the clearance [29] was 0.001 mL/min/kg. The Vd [30] was 0.13 L/kg, the half-life [31] was 95 h and the fraction unbound [32] was 0.004.
`COc1ccc([C@H](C)NC(=O)c2cnc(-n3cccn3)nc2O)cc1` showed an Activity [2] of 5300 pg/mL and a half-life [8] of 94 h.
For `O=C(NCc1ccc(OC(F)(F)F)cc1)c1cnc(-n2cccn2)nc1O`, the Activity [2] was 180 pg/mL and the Activity [9] was 8900 pg/mL.
Work on `O=C(NC(c1ccccc1)c1ccccc1)c1cnc(-n2cccn2)nc1O` yielded an Activity [2] of 2900 pg/mL.
Work on `CC(C)(NC(=O)c1cnc(-c2cscn2)nc1O)c1ccccc1` yielded an Activity [1] of 2100 pg/mL, a bioavailability [16] of 61% and a half-life [20] of 2.9 h.
`C[C@@H](NC(=O)c1cnc(-n2cccn2)nc1O)c1ccccc1` showed an Activity [2] of 322 pg/mL.
For `O=C(NCc1ccc(F)cc1)c1cnc(-c2ccccn2)nc1O`, the minimal effective dose [4] was 100 mg/kg, the Activity [1] was 1200 pg/mL and the IC50 [7] was > 30000 nM. For the same compound, the bioavailability [16] was 67%, the Vd [19] was 0.35 L/kg and the half-life [20] was 3.3 h. It also gave a clearance [33] of 2 mL/min/kg and an IC50 (Egl nine homolog 1 [34]) of 110 nM.
`C[C@H](NC(=O)c1cnc(-n2cccn2)nc1O)c1ccc(F)cc1` gave an Activity [2] of 16000 pg/mL and a half-life [8] of 60 h.
With `O=C(NCc1ccc(Cl)cc1)c1cnc(-n2cccn2)nc1O` the Activity [2] was 1100 pg/mL.
`CC(C)(NC(=O)c1cnc(-c2cc(C(=O)O)ccn2)nc1O)c1ccccc1` gave a minimal effective dose [4] of 15 mg/kg, an Activity [2] of 220 pg/mL and a bioavailability [16] of 5%. It also gave a half-life [20] of 0.23 h.
With `CC(C)(NC(=O)c1cnc(-n2cc(C(=O)O)cn2)nc1O)c1ccccc1` the Activity [2] was 1900 pg/mL, the bioavailability [16] was 3% and the half-life [20] was 2.1 h.
